Source: ChEMBL document CHEMBL4622950, “The synthesis and antituberculosis activity of 5-alkynyl uracil derivatives” (Bioorg Med Chem Lett, 2020)
Converted amounts (≈) assume the structure as drawn.

Key:
[1] = system: Mycobacterium tuberculosis; assay: Antitubercular activity against Mycobacterium bovis BCG assessed as bacterial growth inhibition at 100 ug/ml by MABA relative to control; assay type: functional; settings: variant bovis BCG, read-out: GI
[2] = system: Mycobacterium tuberculosis; assay: Antitubercular activity against Mycobacterium bovis BCG assessed as bacterial growth inhibition at 50 ug/ml by MABA relative to control; assay type: functional; settings: variant bovis BCG, read-out: GI
[3] = system: Mycobacterium tuberculosis; assay: Antitubercular activity against Mycobacterium bovis BCG assessed as bacterial growth inhibition at 10 ug/ml by MABA relative to control; assay type: functional; settings: variant bovis BCG, read-out: GI
[4] = system: Mycobacterium tuberculosis; assay: Antitubercular activity against Mycobacterium bovis BCG assessed as bacterial growth inhibition by alamar blue staining based assay; assay type: functional; settings: variant bovis BCG
In short: (§1)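 Whole-cell growth inhibition of Mycobacterium bovis and M. tuberculosis H37Ra, read quantitatively by Microplate Alamar Blue Assay (alamar blue reagent). Compounds were tested across 1 to 100 µg/ml. Activity was expressed as MIC50 (µg/ml) from this concentration series.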

[5] = system: Mycobacterium tuberculosis; assay: Antitubercular activity against Mycobacterium bovis BCG assessed as bacterial growth inhibition by MABA relative to control; assay type: functional, variant bovis BCG; in short: as §1
[6] = system: Mycobacterium tuberculosis; assay: Antitubercular activity against Mycobacterium bovis BCG assessed as bacterial growth inhibition at 1 ug/ml by MABA relative to control; assay type: functional; settings: variant bovis BCG, read-out: GI
[7] = system: Mycobacterium tuberculosis; assay: Antitubercular activity against Mycobacterium bovis BCG assessed as bacterial growth inhibition at 1 to 5 ug/ml by MABA relative to control; assay type: functional, variant bovis BCG
[8] = system: Mycobacterium tuberculosis; assay: Antitubercular activity against Mycobacterium bovis BCG assessed as bacterial growth inhibition at 50 to 100 ug/ml by MABA relative to control; assay type: functional, variant bovis BCG
[9] = system: Mycobacterium tuberculosis; assay: Antitubercular activity against Mycobacterium bovis BCG assessed as bacterial growth inhibition at 10 to 50 ug/ml by MABA relative to control; assay type: functional, variant bovis BCG
[10] = system: Mycobacterium tuberculosis; assay: Antitubercular activity against Mycobacterium bovis BCG assessed as bacterial growth inhibition at 25 ug/ml by MABA relative to control; assay type: functional; settings: variant bovis BCG, read-out: GI
[11] = system: Mycobacterium tuberculosis; assay: Antitubercular activity against Mycobacterium bovis BCG assessed as bacterial growth inhibition at 5 ug/ml by MABA relative to control; assay type: functional; settings: variant bovis BCG, read-out: GI

Compound | inhibition of growth at 100 µg/mL [1] [%] | inhibition of growth at 10 µg/mL [3] [%] | MIC50 [4] [µg/mL] | growth inhibition (GI) [7] [%] | other results
CCCCCCC#Cc1cn([C@@H]2O[C@H](CO)[C@@H](O)[C@H]2O)c(=O)[nH]c1=O | 60 | 0 | < 50 | – | inhibition of growth at 50 µg/mL [2]: 0%
CCC#Cc1c[nH]c(=O)[nH]c1=O | – | – | – | – | growth inhibition (GI) [5]: 0%
CO[C@H]1/C=C/O[C@@]2(C)Oc3c(C)c(O)c4c(O)c(c(/C=N/N5CCN(C)CC5)c(O)c4c3C2=O)NC(=O)/C(C)=C\C=C\[C@H](C)[C@H](O)[C@@H](C)[C@@H](O)[C@@H](C)[C@H](OC(C)=O)[C@@H]1C [RIFAMPIN] | – | – | 0.8 (≈ 0.972 µM) | – | inhibition of growth at 1 µg/mL [6]: 100%
O=c1[nH]c(=O)n([C@@H]2O[C@H](CO)[C@@H](O)[C@H]2O)cc1C#CC1CC1 | 90 | – | 2.4 (≈ 7.78 µM) | 50 | –
CCCCC#Cc1cn([C@@H]2O[C@H](CO)[C@@H](O)[C@H]2O)c(=O)[nH]c1=O | 50 | 0 | 50 (≈ 154 µM) | – | inhibition of growth at 50 µg/mL [2]: 0%
CCCCCCC#Cc1c[nH]c(=O)[nH]c1=O | – | – | – | – | growth inhibition (GI) [5]: 0%
NNC(=O)c1ccncc1 [ISONIAZID] | – | – | 0.9 (≈ 6.56 µM) | – | inhibition of growth at 1 µg/mL [6]: 100%
O=c1[nH]c(=O)n([C@@H]2O[C@H](CO)[C@@H](O)[C@H]2O)cc1C#Cc1ccccc1 | – | 75 | 2.7 (≈ 7.84 µM) | 50 | growth inhibition (GI) [8]: 90%
CC#Cc1c[nH]c(=O)[nH]c1=O | – | – | – | – | growth inhibition (GI) [5]: 0%
O=c1[nH]cc(C#CC2CCCCC2)c(=O)[nH]1 | 90 | – | 2.5 (≈ 11.5 µM) | 50 | growth inhibition (GI) [9]: 75%
O=c1[nH]cc(C#CC2CC2)c(=O)[nH]1 | 80 | – | 7.8 (≈ 44.3 µM) | – | growth inhibition (GI) [9]: 60%
O=c1[nH]c(=O)n([C@@H]2O[C@H](CO)[C@@H](O)[C@H]2O)cc1C#CC1CCCCC1 | 90 | – | 19.2 (≈ 54.8 µM) | 10 | inhibition of growth at 25 µg/mL [10]: 60%
N[C@@H]1CONC1=O [CYCLOSERINE] | – | 71 | 5.1 (≈ 50 µM) | – | inhibition of growth at 5 µg/mL [11]: 50%
O=c1[nH]c(=O)n([C@@H]2O[C@H](CO)[C@@H](O)[C@H]2O)cc1C#CC(O)c1ccccc1 (stereo partly drawn) | – | – | 1.4 (≈ 3.74 µM) | 100 | –
C[Si](C)(C)C#Cc1c[nH]c(=O)[nH]c1=O | 50 | – | 100 (≈ 480 µM) | – | –
O=c1[nH]cc(C#Cc2ccccc2)c(=O)[nH]1 | – | 40 | 17.4 (≈ 82 µM) | – | growth inhibition (GI) [8]: 90%
O=c1[nH]cc(C#CC(O)c2ccccc2)c(=O)[nH]1 (stereo not drawn) | – | 80 | 3.1 (≈ 12.8 µM) | 50 | growth inhibition (GI) [8]: 90%
CCCCC#Cc1c[nH]c(=O)[nH]c1=O | – | – | – | – | growth inhibition (GI) [5]: 0%
